Assay results from ChEMBL document CHEMBL5329164, “Design, synthesis, and evaluation of BTK-targeting PROTACs with optimized bioavailability in vitro and in vivo” (RSC Med Chem, 2023).

Tests used:
[1] = molecular target: T1, Protein cereblon/Tyrosine-protein kinase BTK (Homo sapiens) (UniProt Q06187+Q96SW2); assay: PROTAC activity at CRBN/ BTK in human Ramos cells assessed as induction of BTK degradation at 300 nM incubated for 24 hrs by immunoblot analysis relative to control; type: cell-based
T1 sequence (Q06187 2-659 limits assumed): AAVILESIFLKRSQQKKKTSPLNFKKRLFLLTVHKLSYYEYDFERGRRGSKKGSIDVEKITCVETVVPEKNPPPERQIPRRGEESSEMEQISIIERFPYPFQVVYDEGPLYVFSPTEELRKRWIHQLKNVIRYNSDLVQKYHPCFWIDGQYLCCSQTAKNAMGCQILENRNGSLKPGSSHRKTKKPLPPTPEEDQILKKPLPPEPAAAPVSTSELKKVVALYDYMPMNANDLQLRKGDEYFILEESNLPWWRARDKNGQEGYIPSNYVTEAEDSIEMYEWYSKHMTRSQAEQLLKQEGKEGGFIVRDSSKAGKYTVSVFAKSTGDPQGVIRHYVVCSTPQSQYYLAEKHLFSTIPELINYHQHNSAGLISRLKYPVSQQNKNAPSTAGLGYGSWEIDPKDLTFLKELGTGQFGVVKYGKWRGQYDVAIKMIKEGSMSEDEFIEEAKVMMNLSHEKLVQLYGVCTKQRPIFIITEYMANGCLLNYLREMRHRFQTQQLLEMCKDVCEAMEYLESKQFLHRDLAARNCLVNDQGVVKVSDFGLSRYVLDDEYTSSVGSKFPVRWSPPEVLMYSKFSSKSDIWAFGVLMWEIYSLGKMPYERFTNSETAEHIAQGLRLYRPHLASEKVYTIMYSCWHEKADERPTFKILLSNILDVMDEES
T1 sequence (Q96SW2 whole entry partner): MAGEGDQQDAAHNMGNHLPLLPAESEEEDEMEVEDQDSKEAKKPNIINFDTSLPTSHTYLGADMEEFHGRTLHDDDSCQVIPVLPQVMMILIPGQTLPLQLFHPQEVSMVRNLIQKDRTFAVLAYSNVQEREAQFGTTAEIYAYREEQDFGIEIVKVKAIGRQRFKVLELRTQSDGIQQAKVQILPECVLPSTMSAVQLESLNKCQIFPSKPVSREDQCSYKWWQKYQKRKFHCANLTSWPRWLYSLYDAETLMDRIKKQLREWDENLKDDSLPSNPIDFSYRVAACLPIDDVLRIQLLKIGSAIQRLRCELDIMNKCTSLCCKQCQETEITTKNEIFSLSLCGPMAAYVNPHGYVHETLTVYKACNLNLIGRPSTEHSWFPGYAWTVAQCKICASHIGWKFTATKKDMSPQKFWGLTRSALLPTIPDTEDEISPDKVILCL
In short: (§1)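 Ramos cells in supplemented RPMI 1640 were plated at 3×10^5 cells/well and treated with compound for 24 h. Lysates in SDS sample buffer were heated at 100 °C for 15 min and run on 10% SDS-PAGE, then transferred to PVDF. Membranes were probed overnight at 4 °C for BTK, GSPT1 and β-actin.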

[2] = molecular target: T1, Protein cereblon/Tyrosine-protein kinase BTK (Homo sapiens); assay: PROTAC activity at CRBN/ BTK in human Ramos cells assessed as induction of BTK degradation at 100 nM incubated for 24 hrs by immunoblot analysis relative to control; type: cell-based; in short: as §1
[3] = Oral bioavailability in BALB/c mouse at 5 mg/kg measured for 24 hrs by LCMS analysis; type: ADME, organism-based; conditions: in vivo
In short: (§2)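 Male Balb/c mice, 9 per group, dosed intragastrically at 5 mg/kg; the same compounds were also given iv at 2 mg/kg. Blood was drawn into EDTA-K2 tubes at 0.25, 0.5, 1, 2, 4, 6, 8 and 24 h. Plasma proteins were precipitated with acetonitrile containing tolbutamide. Quantification was by LC-MS on a C18 column with a formic acid water/acetonitrile gradient.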

[4] = Tmax in BALB/c mouse at 5 mg/kg, po measured for 24 hrs by LCMS analysis; type: ADME, organism-based; conditions: in vivo; in short: as §2
[5] = Cmax in BALB/c mouse at 5 mg/kg, po measured for 24 hrs by LCMS analysis; type: ADME, organism-based; set-up: dose 5 mg/kg, time 24 hrs, route po; conditions: in vivo; in short: as §2
[6] = Stability in human liver microsomes assessed as half life at 1 uM preincubated for 10 mins followed by reaction initiation measured upto 60 mins in presence of NADPH; type: ADME, Microsome; conditions: time < 70 min
In short: (§3)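 Compound at 1 μM final was incubated with 0.5 mg/mL mouse, rat, dog, monkey or human liver microsomes in 100 mM PBS, pH 7.4, with 1 mM NADPH at 37 °C after a 10 min preincubation. Reactions were stopped at 0, 5, 15, 30 and 60 min with ice-cold acetonitrile containing tolbutamide. Supernatants were taken for bioanalysis.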

[7] = Half life in BALB/c mouse at 5 mg/kg, po measured for 24 hrs by LCMS analysis; type: ADME, organism-based; conditions: in vivo; in short: as §2
[8] = Stability in dog liver microsomes assessed as intrinsic clearance measured per mg protein at 1 uM preincubated for 10 mins followed by reaction initiation measured upto 60 mins in presence of NADPH; type: ADME, Canis lupus familiaris, Microsome; conditions: time < 70 min, read-out: CLH; in short: as §3
[9] = AUClast in BALB/c mouse at 2 mg/kg, iv measured for 24 hrs by LCMS analysis; type: ADME, organism-based; set-up: time 24 hrs, dose 2 mg/kg, route iv; conditions: in vivo
In short: (§4)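 Male Balb/c mice, 9 per group, dosed intravenously at 2 mg/kg. Blood was drawn into EDTA-K2 tubes at 0.083, 0.25, 0.5, 1, 2, 4, 6, 8 and 24 h. Plasma was separated by centrifugation at 2000 g for 10 min and precipitated with acetonitrile containing tolbutamide internal standard. Analysis was by LC-MS on a polar C18 column with a water/acetonitrile 0.1% formic acid gradient.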

[10] = Stability in rat liver microsomes assessed as intrinsic clearance measured per mg protein at 1 uM preincubated for 10 mins followed by reaction initiation measured upto 60 mins in presence of NADPH; type: ADME, Microsome; conditions: time < 70 min, read-out: CLH; in short: as §3
[11] = Apparent permeability across apical to basal side in MDCK-II cells at 10 uM measured for 120 mins by LC-MS/MS analysis; type: ADME, cell-based, Canis lupus familiaris; conditions: dog
In short: (§5)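 MDCK monolayers were grown on Transwell inserts (5 x 10^4 cells/cm²) and used at day 5. Compound at 10 μM in HBSS with 10 mM Hepes, pH 7.40, was dosed apically or basolaterally and incubated at 37±1 °C. Lucifer yellow passage below 1% confirmed monolayer integrity.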

[12] = Stability in human liver microsomes assessed as intrinsic clearance measured per mg protein at 1 uM preincubated for 10 mins followed by reaction initiation measured upto 60 mins in presence of NADPH; type: ADME, Microsome; conditions: time < 70 min, read-out: CLH; in short: as §3
[13] = Apparent volume of distribution in BALB/c mouse at 2 mg/kg, iv measured for 24 hrs by LCMS analysis; type: ADME, organism-based; conditions: in vivo, read-out: Vz; in short: as §4
[14] = Half life in BALB/c mouse at 2 mg/kg, iv measured for 24 hrs by LCMS analysis; type: ADME, organism-based; conditions: in vivo; in short: as §4
[15] = Clearance in BALB/c mouse at 2 mg/kg, iv measured for 24 hrs by LCMS analysis; type: ADME, organism-based; conditions: in vivo; in short: as §4
[16] = Stability in mouse liver microsomes assessed as intrinsic clearance measured per mg protein at 1 uM preincubated for 10 mins followed by reaction initiation measured upto 60 mins in presence of NADPH; type: ADME, Microsome; conditions: time < 70 min, read-out: CLH; in short: as §3
[17] = Apparent permeability across apical to basal side in MDCK-II cells assessed as compound recovery at 10 uM measured for 120 mins by LC-MS/MS analysis; type: ADME, cell-based, Canis lupus familiaris; conditions: dog, read-out: Drug recovery
In short: as §5, with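 “°C. Receiver and donor samples were taken at 120 min and quantified by LC-MS/MS against an internal standard.” for “°C.”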

[18] = Apparent permeability across basal to apical side in MDCK-II cells at 10 uM measured for 120 mins by LC-MS/MS analysis; type: ADME, cell-based, Canis lupus familiaris; conditions: dog; in short: as §5
[19] = Stability in monkey liver microsomes assessed as intrinsic clearance measured per mg protein at 1 uM preincubated for 10 mins followed by reaction initiation measured upto 60 mins in presence of NADPH; type: ADME, Macaca mulatta, Microsome; conditions: rhesus monkey, time < 70 min, read-out: CLH; in short: as §3
[20] = Stability in monkey liver microsomes assessed as half life at 1 uM preincubated for 10 mins followed by reaction initiation measured upto 60 mins in presence of NADPH; type: ADME, Macaca mulatta, Microsome; conditions: rhesus monkey, time < 70 min; in short: as §3
[21] = Apparent permeability across basal to apical side in MDCK-II cells assessed as compound recovery at 10 uM measured for 120 mins by LC-MS/MS analysis; type: ADME, cell-based, Canis lupus familiaris; conditions: dog, read-out: Drug recovery
In short: as §5, with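 “°C. Receiver and donor samples were taken at 120 min and quantified by LC-MS/MS against an internal standard.” for “°C.”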

[22] = Stability in mouse liver microsomes assessed as half life at 1 uM preincubated for 10 mins followed by reaction initiation measured upto 60 mins in presence of NADPH; type: ADME, Microsome; conditions: time < 70 min; in short: as §3
[23] = Stability in rat liver microsomes assessed as half life at 1 uM preincubated for 10 mins followed by reaction initiation measured upto 60 mins in presence of NADPH; type: ADME, Microsome; conditions: time < 70 min; in short: as §3
[24] = Stability in dog liver microsomes assessed as half life at 1 uM preincubated for 10 mins followed by reaction initiation measured upto 60 mins in presence of NADPH; type: ADME, Canis lupus familiaris, Microsome; conditions: time < 70 min; in short: as §3
[25] = AUClast in BALB/c mouse at 5 mg/kg, po measured for 24 hrs by LCMS analysis; type: ADME, organism-based; set-up: dose 5 mg/kg, time 24 hrs, route po; conditions: in vivo; in short: as §2

| bioavailability [3] | Tmax [4] | Cmax [5] | half-life at 1 µM [6] | half-life [7] | microsomal CLint at 1 µM [8] | AUC(0-t) at 24 h [9] | microsomal CLint at 1 µM [10] | Papp A→B at 2 h, 10 µM [11] | microsomal CLint at 1 µM [12] | Vd [13] | half-life [14] | clearance [15] | microsomal CLint at 1 µM [16] | recovery at 2 h, 10 µM [17] | Papp B→A at 2 h, 10 µM [18] | microsomal CLint at 1 µM [19] | half-life at 1 µM [20] | recovery at 2 h, 10 µM [21] | half-life at 1 µM [22] | SMILES | further results |
| --- | --- | --- | --- | --- | --- | --- | --- | --- | --- | --- | --- | --- | --- | --- | --- | --- | --- | --- | --- | --- | --- |
|  |  |  |  |  |  |  |  |  |  |  |  |  |  |  |  |  |  |  |  | Nc1ncnc2c1c(-c1ccc(Oc3ccccc3)cc1)nn2[C@@H]1CCCN(C(=O)c2ccc(Nc3ccc4c(c3)C(=O)N(C3CCC(=O)NC3=O)C4=O)cc2)C1 (stereo partly drawn) | Activity [1]: 20.1%; Activity [2]: 18.2% |
| 0.51% | 30 min | 83.2 ng/mL | 9.46 min | 87 min | 48.7 µL/min/mg | 8120 ng·h/mL | 55.9 µL/min/mg | 0.003 ×10⁻⁶ cm/s | 147 µL/min/mg | 1.74 L/kg | 296 min | 4.08 mL/min/kg | 107 µL/min/mg | 98.5% | 0.25 ×10⁻⁶ cm/s | 156 µL/min/mg | 8.91 min | 101% | 13 min | Nc1ncnc2c1c(-c1ccc(Oc3ccccc3)cc1)nn2C1CCN(C(=O)Cc2ccc(Nc3ccc4c(c3)CN(C3CCC(=O)NC3=O)C4=O)cc2)CC1 (stereo not drawn) | half-life at 1 µM [23]: 24.8 min; half-life at 1 µM [24]: 28.5 min; AUC(0-t) at 24 h [25]: 103 ng·h/mL |
| 2.23% | 30 min | 364 ng/mL | 14.4 min | 68.4 min | 60.3 µL/min/mg | 6400 ng·h/mL | 95 µL/min/mg | 0.001 ×10⁻⁶ cm/s | 96.2 µL/min/mg | 2.31 L/kg | 309 min | 5.17 mL/min/kg | 115 µL/min/mg | 107% | 0.071 ×10⁻⁶ cm/s | 139 µL/min/mg | 10 min | 101% | 12.1 min | Nc1ncnc2c1c(-c1ccc(Oc3ccccc3)cc1)nn2[C@@H]1CCCN(C(=O)Cc2ccc(Nc3ccc4c(c3)CN(C3CCC(=O)NC3=O)C4=O)cc2)C1 (stereo partly drawn) | half-life at 1 µM [23]: 14.6 min; half-life at 1 µM [24]: 23 min; AUC(0-t) at 24 h [25]: 357 ng·h/mL |
